Results collected from several papers.
Compare with care: the assays were run in different laboratories.
Cell line: SK-OV-3

| SMILES | assay | setting | measurement | value |
| --- | --- | --- | --- | --- |
| COc1ccc(C(=O)/C=C/c2ccccc2Br)cc1S(N)(=O)=O | cell growth or viability, SRB | 48 h | GI50 | 12.9 µM |
| Cn1ncnc1[C@H]1c2n[nH]c(=O)c3cc(F)cc(c23)N[C@@H]1c1ccc(F)cc1 | colony formation |  | IC50 | 0.0234 µM |
| CC/C(=C(\c1ccccc1)c1ccc(OCCN(C)C)cc1)c1ccccc1 | cell growth or viability, ATP luminescence | 72 h | EC90 | 17.4 µM |
| COc1ccc(-c2ccc(-c3ccc(C(=N)N)nc3)s2)cc1Cl | cell growth or viability, SRB |  | GI50 | 1.75 µM |
| COc1ccc(C(=O)/C=C/c2cccnc2)cc1S(N)(=O)=O | cell growth or viability, SRB | 48 h | GI50 | 16.6 µM |
| Cc1cc(C)n(C(=S)[S][Au][PH](CCCCCC[PH]([Au][S]C(=S)n2nc(C)cc2C)(c2ccccc2)c2ccccc2)(c2ccccc2)c2ccccc2)n1 | cell growth or viability |  | GI50 | 0.852 µM |
| COc1ccc(C(=O)/C=C/c2ccc3ccccc3c2)cc1S(N)(=O)=O | cell growth or viability, SRB | 48 h | GI50 | 4.9 µM |
| C[C@]12CC[C@@H]3c4ccc(O)cc4CC[C@H]3[C@@H]1CC[C@@H]2O | cell growth or viability, ATP luminescence | 72 h | EC50 | 18.1 µM |
| COc1ccc(C(=O)/C=C/c2cccc3ccccc23)cc1S(N)(=O)=O | cell growth or viability, SRB | 48 h | GI50 | 3.7 µM |
| CC(=O)OC[C@H]1O[C@@H]([S-])[C@H](OC(C)=O)[C@@H](OC(C)=O)[C@@H]1OC(C)=O.CCP(CC)CC.[Au+] | cell growth or viability, resazurin |  | IC50 | 2.67 µM |
| COc1ccc(C(=O)/C=C/c2ccc(Cl)c(Cl)c2)cc1S(N)(=O)=O | cell growth or viability, SRB | 48 h | GI50 | 5.5 µM |
| C#C[C@@]1(O)[C@@H](CO)O[C@@H](n2cc(Cl)c3c(N)ncnc32)[C@@H]1O | cell growth or viability, SRB |  | GI50 | 0.119 µM |
| COc1ccc(-c2ccc(-c3ccc(C(=N)N)nc3)s2)cc1 | cell growth or viability, SRB |  | GI50 | 1.7 µM |
| O=C(c1cc(Cc2n[nH]c(=O)c3ccccc23)ccc1F)N1CCN(C(=O)C2CC2)CC1 | colony formation |  | IC50 | 7.6 µM |
| COc1cc(CNC(=O)CCCC/C=C/C(C)C)ccc1O | cell growth or viability, SRB |  | IC50 | 22 µM |
| O=c1[nH]cc(F)c(=O)[nH]1 | cell growth or viability, MTT | 48 h | IC50 | 37.3 µM |
| COc1cccc2c1C(=O)c1c(O)c3c(c(O)c1C2=O)C[C@@](O)(C(=O)CO)C[C@@H]3O[C@H]1C[C@H](N)[C@H](O)[C@H](C)O1 | cell growth or viability, SRB |  | IC50 | 25.8 µM |
| COc1cc(Nc2nccc(-c3cnn4nc(OC)ccc34)n2)cc(C(F)(F)F)c1 | cell growth or viability, ATP luminescence |  | IC50 | 0.16 µM |
